Results collected from several papers.
Each line is one published result; the experiments were not run side by side.
Target: Mitogen-activated protein kinase kinase kinase kinase 2 (MAP4K2, Homo sapiens, UniProt Q12851)
One construct used (Q12851 1-820): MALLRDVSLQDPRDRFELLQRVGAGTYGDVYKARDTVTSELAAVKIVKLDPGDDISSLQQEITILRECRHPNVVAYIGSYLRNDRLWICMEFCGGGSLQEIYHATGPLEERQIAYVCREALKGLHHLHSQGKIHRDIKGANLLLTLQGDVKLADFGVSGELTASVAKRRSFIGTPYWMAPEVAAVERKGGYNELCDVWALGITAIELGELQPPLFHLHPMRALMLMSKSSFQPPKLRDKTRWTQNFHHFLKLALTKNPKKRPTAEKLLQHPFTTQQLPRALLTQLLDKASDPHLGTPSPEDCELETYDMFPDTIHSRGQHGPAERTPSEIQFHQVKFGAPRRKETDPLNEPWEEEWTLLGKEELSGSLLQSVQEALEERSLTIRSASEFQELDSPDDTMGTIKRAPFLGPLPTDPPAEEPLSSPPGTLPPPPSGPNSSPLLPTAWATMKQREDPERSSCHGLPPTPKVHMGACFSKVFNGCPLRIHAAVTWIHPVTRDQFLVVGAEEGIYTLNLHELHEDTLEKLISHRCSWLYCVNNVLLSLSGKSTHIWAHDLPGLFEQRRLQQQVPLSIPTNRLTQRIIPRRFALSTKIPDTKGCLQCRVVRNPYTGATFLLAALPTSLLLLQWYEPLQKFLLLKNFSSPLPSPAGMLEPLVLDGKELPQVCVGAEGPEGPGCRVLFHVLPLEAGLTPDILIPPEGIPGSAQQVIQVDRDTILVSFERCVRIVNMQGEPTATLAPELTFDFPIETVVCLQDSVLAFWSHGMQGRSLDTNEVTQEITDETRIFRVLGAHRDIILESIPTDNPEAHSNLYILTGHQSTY

O=C(c1ccc(Nc2ncc(Cl)c(-c3ccc(Cl)s3)n2)cc1)N1CCC(N2CCCC2)CC1
remaining binding (binding; competition with immobilised ligand; 1 µM): 15%

Cc1c[nH]c2nccc(Oc3c(F)cc(Nc4cc(Cl)nc(N)n4)cc3F)c12
remaining binding (cell-free assay; competition with immobilised ligand; 0.1 µM): 69%

C[C@@H](c1ccc(-n2cnc3c(N)ncnc32)cc1)N1CCc2nn(C)c(Cc3ccccc3)c2C1=O
remaining binding (binding; competition with immobilised ligand; 0.1 µM): 100%

C[C@H](c1cccc(C#N)c1)n1cc(Cl)cc(C(N)=O)c1=N
remaining binding (cell-free assay; competition with immobilised ligand; 1 µM): 99%

O=C(NCC1CCOCC1)c1n[nH]cc1NC(=O)c1c(F)cccc1F
remaining binding (binding; competition with immobilised ligand; 1 µM): 100%

CC(=O)C1=C(C)N(c2cccc(C(F)(F)F)c2)C(=O)N[C@@H]1c1ccc(C#N)nc1
remaining binding (cell-free assay; competition with immobilised ligand; 1 µM): 100%

C=CC(=O)N1CCC(C(=O)NCC(=O)N2CCN(c3nc(-c4cnc(N)nc4C(F)F)nc(N4CCOCC4)n3)CC2)CC1
remaining binding (binding; competition with immobilised ligand; 1 µM): 100%

N[C@@H]1CCN(c2nccc(-c3cnn4ncccc34)n2)C1
remaining binding (binding; 1 µM): 100%

O=C(NCCCN1CCOCC1)c1ccc(Nc2ncc(Cl)c(-c3ccc(Cl)s3)n2)cc1
remaining binding (binding; competition with immobilised ligand; 1 µM): 31%

c1cncc(-c2cccc(Nc3nccc(NC4CCCCC4)n3)c2)c1
remaining binding (binding; competition with immobilised ligand; 10 µM): 67%

c1cnn2ncc(-c3ccnc(N4CCC45COC5)n3)c2c1
remaining binding (binding; 1 µM): 70%

CNC(=O)Nc1ccc2c(c1)CC[C@@]21OC(=O)N(CC(=O)N(Cc2ccc(F)cc2)[C@@H](C)C(F)(F)F)C1=O
remaining binding (cell-free assay; competition with immobilised ligand; 1 µM): 76%

CC1CCCN1c1nccc(-c2cnn3ncccc23)n1 (stereo not shown)
remaining binding (binding; 1 µM): 100%

Cc1cnc(Nc2ccc(C(=O)N3CCC(N4CCCC4)CC3)cc2)nc1-c1cc2ccccc2s1
remaining binding (binding; competition with immobilised ligand; 1 µM): 41%

FC(F)(F)Oc1cccc(-c2cnc3ccc(-c4ccncc4)nn23)c1
remaining binding (cell-free assay; competition with immobilised ligand; 5 µM): 17%

CNC(=O)[C@@H]1CC[C@@H](n2c(-c3ccc4cnccc4c3)nc3ccc(C(=O)NCc4cccc(C(N)=O)c4)cc32)C1
remaining binding (binding; competition with immobilised ligand; 1 µM): 100%

CN(C)c1nccc(-c2cnc3ncccn23)n1
remaining binding (binding; 1 µM): 54%

CN(C(=O)c1ccccc1)c1cc(N(C)c2ccc3c(c2)CCc2ccc(C(=O)NCCN4CCOCC4)cc2C3=O)ccc1F
remaining binding (cell-free assay; competition with immobilised ligand; 1 µM): 97%

C[C@H]1CCN(c2nccc(-c3cnn4ncccc34)n2)C1
remaining binding (binding; 1 µM): 71%

O=C(N1CCS(=O)(=O)CC1)N1C[C@H](c2ccc(OC(F)(F)F)cc2)C[C@H](c2nc(C3CC3)no2)C1
remaining binding (cell-free assay; competition with immobilised ligand; 1 µM): 94%

CN(C)c1ncc(F)c(-c2cnn3ncccc23)n1
remaining binding (binding; 1 µM): 82%

O=C(NCc1ncc(C(F)(F)F)cc1Cl)c1ccc2c(c1)C1(CCS(=O)(=O)CC1)[C@@H](C1CC1)N2S(=O)(=O)c1ccc(F)cc1
remaining binding (cell-free assay; competition with immobilised ligand; 1 µM): 91%
